Data reported in publication PMC9102048 (RSC Advances, 2022).
Read-outs that look alike come from different tables or passages of the source.

What was measured:
NHI3T3 cells = assay: Transwell / cell migration assay; assay type: cell-based, mouse
NIH3T3 cells [1] = assay: CCK8 anti-proliferative assay, mouse fibroblast cell line; assay type: cell-based; conditions: for IC50: CCK8; for inhibition at 500 µM: NIH3T3, read-out: Inhibition% @ 0.5 mM; for inhibition at 1000 µM: NIH3T3, read-out: Inhibition% @ 1 mM; for proliferation (fixed cell morphology): NHI3T3, 0.050 mM for 24 h
How it was run: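 NIH3T3 cells in F12K/DMEM with 10% heat-inactivated FBS and penicillin/streptomycin. Log-phase cells seeded at 5 × 10^3 cells/well for 24 h, then exposed to a range of test-compound concentrations for 72 h. Single-point inhibition taken at 1 mM and 0.5 mM. CCK8 added for 1–4 h; absorbance read at 450 nm. IC50 by curve fitting; mean (±SD) of ≥3 independent determinations.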

Solubility in water = assay type: physicochemical; conditions: compared with 11a and 11b
HFL1 = assay: CCK8 antiproliferative assay, human fibroblast cell line; assay type: cell-based; conditions: for proliferation (fixed cell morphology): HFL1, 0.050 mM for 24 h; for IC50: Homo sapiens, HFL1
How it was run: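 HFL1 human fibroblasts grown in F12K/DMEM with 10% heat-inactivated FBS and penicillin/streptomycin. Cells treated with test compound for 48 h, and viability read by CCK8 absorbance at 450 nm. Curve fitting gave IC50. For morphology, cells were treated for 24 h, fixed, and imaged by light microscopy with a 10× objective.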

[2] = clinical trials, after administration of pirfenidone; cited from earlier work
NIH3T3 cells [3] = conditions: pirfenidone, reported in the literature; cited from earlier work
E-cadherin = assay: Immunofluorescence, E-cadherin expression; assay type: cell-based, mouse; conditions: NHI3T3 cells, TGF-β1 (10 ng mL^−1) and 9d (50 μM)
KM mice = assay: Acute toxicity experiment and histopathologic examination; assay type: in vivo; conditions: caudal vein injection, 100/150/300 mg kg^−1
α-SMA = assay: Immunofluorescence, α-SMA expression; assay type: cell-based, mouse; conditions: NHI3T3 cells, TGF-β1 (10 ng mL^−1) and 9d (50 μM)
How it was run: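 NIH3T3 cells grown on coverslips and co-treated with TGF-β1 (10 ng mL−1) and test compound (50 μM) for 24 h. Fixed in 4% paraformaldehyde, then incubated with primary anti-α-SMA overnight at 4 °C. Detected with FITC-conjugated anti-rabbit IgG; nuclei stained with DAPI. Imaged by confocal microscopy; two technical replicates, three biological repeats.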

[4] = Mus musculus, NIH3T3, NIH3T3 cells, averages ±SD of at least three determinations
[5] = Mus musculus, NIH3T3, NIH3T3 cells

## TGF-β1: recombinant TGF-β1, key fibrogenic factor used to induce epithelial–mesenchymal transition and cell migration [reference compound]
NHI3T3 cells; TGF-β1 alone, OD value of the control is 1.0
  cell migration OD value: about 1.7

## CN1CCN(CC(=O)Nc2ccc(-n3cc(C(F)(F)F)ccc3=O)cc2)CC1 [Compound 5a, 2-(4-Methylpiperazin-1-yl)-N-(4-(2-oxo-5-(trifluoromethyl)pyridin-1(2H)-yl)phenyl)acetamide]
NIH3T3 cells [1]; [4]
  IC50: 341 ± 7.3 µM
NIH3T3 cells [1]; Mus musculus
  inhibition at 500 µM: 51.8%
  inhibition at 1000 µM: 62.4%

## CN1CCN(CC(=O)Nc2ccc(Cn3cc(C(F)(F)F)ccc3=O)cc2)CC1 [Compound 10a, 2-(4-Methylpiperazin-1-yl)-N-(4-((2-oxo-5-(trifluoromethyl)pyridin-1(2H)-yl)methyl)phenyl)acetamide]
NIH3T3 cells [1]; [4]
  IC50: 246.3 ± 1.8 µM
NIH3T3 cells [1]; Mus musculus
  inhibition at 500 µM: 66.5%
  inhibition at 1000 µM: 87.7%

## CC(=O)N(C(C)=O)c1ccc(Cn2cc(C(F)(F)F)ccc2=O)cc1 [Compound 9b, N-Acetyl-N-(4-((2-oxo-5-(trifluoromethyl)pyridin-1(2H)-yl)methyl)phenyl)acetamide]
Solubility in water
  solubility in water: good solubility in water
NIH3T3 cells [1]; [5]
  IC50: 87 µM
NIH3T3 cells [1]; [4]
  IC50: 87.5 ± 0.7 µM
NIH3T3 cells [1]; Mus musculus
  inhibition at 500 µM: 80.6%
  inhibition at 1000 µM: 90.5%
NIH3T3 cells [1]
  proliferation (fixed cell morphology): effectively inhibited
HFL1
  proliferation (fixed cell morphology): effectively inhibited
  IC50: 48 µM

## CC(=O)Nc1ccc(-n2cc(C(F)(F)F)ccc2=O)cc1 [Compound 4a, N-(4-(2-oxo-5-(Trifluoromethyl)pyridin-1(2H)-yl)phenyl)acetamide]
NIH3T3 cells [1]; [4]
  IC50: > 1000 µM
NIH3T3 cells [1]; Mus musculus
  inhibition at 500 µM: 10.4%
  inhibition at 1000 µM: 32.6%

## Cc1ccc(=O)n(-c2ccccc2)c1 [pirfenidone, 5-methyl-1-phenyl-2[1H]-pyridone, reference compound]
[2]
  incidence of photo-sensitivity: 51.7%
NIH3T3 cells [1]; [4]
  IC50: > 1000 µM
NIH3T3 cells [1]; Mus musculus
  inhibition at 500 µM: 17.9%
  inhibition at 1000 µM: 35.7%
NIH3T3 cells [3]
  IC50: 2750 µM

## CC(=O)Nc1ccc(Cn2cc(C)ccc2=O)cc1 [Compound 9c, N-(4-((5-Methyl-2-oxopyridin-1(2H)-yl)methyl)phenyl)acetamide]
NIH3T3 cells [1]; [4]
  IC50: 113 ± 1.9 µM
NIH3T3 cells [1]; Mus musculus
  inhibition at 500 µM: 72.5%
  inhibition at 1000 µM: 89%

## CC(=O)N(C(C)=O)c1ccc(Cn2cc(C)ccc2=O)cc1 [Compound 9d, N-Acetyl-N-(4-((5-methyl-2-oxopyridin-1(2H)-yl)methyl)phenyl)acetamide]
Solubility in water
  solubility in water: good solubility in water
E-cadherin
  expression of E-cadherin: reversed after 9d treatment, higher than the control group
NIH3T3 cells [1]; [5]
  IC50: 69 µM
NIH3T3 cells [1]; [4]
  IC50: 69.1 ± 2.7 µM
NIH3T3 cells [1]; Mus musculus
  inhibition at 500 µM: 88.4%
  inhibition at 1000 µM: 98.7%
NIH3T3 cells [1]
  proliferation (fixed cell morphology): effectively inhibited
NIH3T3 cells [1]; relative to pirfenidone IC50 2.75 mM
  times the anti-fibrosis activity of pirfenidone: more than 40 times
NHI3T3 cells; 9d 50 μM
  3T3 cell migration (transwell): markedly inhibited
NHI3T3 cells; 9d + TGF-β1, OD value of the control is 1.0, TGF-β1 alone about 1.7
  cell migration OD value: about 0.8
NHI3T3 cells; 9d alone, 50 μM, OD value of the control is 1.0
  cell migration OD value: about 0.35
HFL1
  proliferation (fixed cell morphology): effectively inhibited
  IC50: 35 µM
KM mice
  histopathology (H&E) of liver, kidney, heart, spleen: no pathological abnormalities such as inflammation, injury and necrosis
α-SMA
  expression of α-SMA: decreased

## Cc1ccc(=O)n(-c2ccc(NC(=O)[C@@H](C)N(C)C)cc2)c1 [Compound 5c, (R)-2-(Dimethylamino)-N-(4-(5-methyl-2-oxopyridin-1(2H)-yl)phenyl)propanamide]
NIH3T3 cells [1]; [5]
  IC50: 490 µM
NIH3T3 cells [1]; [4]
  IC50: 490.2 ± 2.7 µM
NIH3T3 cells [1]; Mus musculus
  inhibition at 500 µM: 26.8%
  inhibition at 1000 µM: 52.9%

## 1-Benzyl-5-(trifluoromethyl)pyridin-2(1H)-one [Compound 7a]
NIH3T3 cells [1]; NIH3T3 cells, CCK8, 0.5 mM
  Inhibition% @ 0.5 mM: 20.58%
NIH3T3 cells [1]; NIH3T3 cells, CCK8, 1 mM
  Inhibition% @ 1 mM: 40.95%
NIH3T3 cells [1]; NIH3T3 cells, averages ±SD of at least three determinations
  IC50: > 500 µM

## CN(C)CC(=O)Nc1ccc(-n2cc(C(F)(F)F)ccc2=O)cc1 [Compound 5b, 2-(Dimethylamino)-N-(4-(2-oxo-5-(trifluoromethyl)pyridin-1(2H)-yl)phenyl)acetamide]
NIH3T3 cells [1]; [4]
  IC50: > 500 µM
NIH3T3 cells [1]; Mus musculus
  inhibition at 500 µM: 34.2%
  inhibition at 1000 µM: 45.8%

## CC(=O)Nc1ccc(-n2cc(C)ccc2=O)cc1 [Compound 4b, N-(4-(5-Methyl-2-oxopyridin-1(2H)-yl)phenyl)acetamide]
NIH3T3 cells [1]; [4]
  IC50: > 1000 µM
NIH3T3 cells [1]; Mus musculus
  inhibition at 500 µM: 1.3%
  inhibition at 1000 µM: 25.7%

## CC(=O)N(C)c1ccc(Cn2cc(C)ccc2=O)cc1 [Compound 11b, N-Methyl-N-(4-((5-methyl-2-oxopyridin-1(2H)-yl)methyl)phenyl)acetamide]
NIH3T3 cells [1]; [4]
  IC50: 140 ± 9.8 µM
NIH3T3 cells [1]; Mus musculus
  inhibition at 500 µM: 66.7%
  inhibition at 1000 µM: 79.4%

## CC(=O)Nc1ccc(Cn2cc(C(F)(F)F)ccc2=O)cc1 [Compound 9a, N-(4-((2-oxo-5-(Trifluoromethyl)pyridin-1(2H)-yl)methyl)phenyl)acetamide]
NIH3T3 cells [1]; [4]
  IC50: 132 ± 2.3 µM
NIH3T3 cells [1]; Mus musculus
  inhibition at 500 µM: 68.4%
  inhibition at 1000 µM: 86.2%

## CC(=O)N(C)c1ccc(Cn2cc(C(F)(F)F)ccc2=O)cc1 [Compound 11a, N-Methyl-N-(4-((2-oxo-5-(trifluoromethyl)pyridin-1(2H)-yl)methyl)phenyl)acetamide]
NIH3T3 cells [1]; [4]
  IC50: 146 ± 5.5 µM
NIH3T3 cells [1]; Mus musculus
  inhibition at 500 µM: 67.9%
  inhibition at 1000 µM: 78.5%

## CN(C)CC(=O)Nc1ccc(Cn2cc(C(F)(F)F)ccc2=O)cc1 [Compound 10d, 2-(Dimethylamino)-N-(4-((2-oxo-5-(trifluoromethyl)pyridin-1(2H)-yl)methyl)phenyl)acetamide]
NIH3T3 cells [1]; [4]
  IC50: 273.1 ± 1.5 µM
NIH3T3 cells [1]; Mus musculus
  inhibition at 500 µM: 52.4%
  inhibition at 1000 µM: 71.3%
